Data set [1] relates to HepG2. The experiment in a line: Cytotoxicity against human HepG2 cells up to 100 uM after 48 hrs by WST1 assay. Format: cell-based. The note with it: hepg2, 48 h. (In general: Tetrazolium dyes change colour on reduction, which living cells bring about.)
For data set [2], the target named is T1, Bile acid receptor (Homo sapiens) (UniProt Q96RI1).
T1 sequence (whole entry): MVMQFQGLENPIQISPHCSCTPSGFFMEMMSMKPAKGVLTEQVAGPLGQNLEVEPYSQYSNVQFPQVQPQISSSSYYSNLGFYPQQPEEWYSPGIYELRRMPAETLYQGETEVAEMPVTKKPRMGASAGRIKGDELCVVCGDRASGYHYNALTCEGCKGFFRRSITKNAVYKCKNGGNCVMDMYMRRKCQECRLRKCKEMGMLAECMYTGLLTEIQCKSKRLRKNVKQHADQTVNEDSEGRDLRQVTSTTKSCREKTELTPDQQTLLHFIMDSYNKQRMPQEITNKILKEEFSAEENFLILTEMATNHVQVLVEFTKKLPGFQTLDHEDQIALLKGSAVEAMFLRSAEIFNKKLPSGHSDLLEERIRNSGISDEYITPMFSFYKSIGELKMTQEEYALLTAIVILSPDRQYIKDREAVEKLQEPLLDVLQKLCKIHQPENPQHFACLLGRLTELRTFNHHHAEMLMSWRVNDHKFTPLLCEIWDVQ
Kind of data set: Transactivation of FXR in human HepG2 cells assessed as BSEP mRNA expression at 1 uM after 8 to 16 hrs by SYBR green based qRT-PCR analysis relative to DMSO control. It counts as cell-based. The procedure, abridged:
(§1)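 HepG2 cells incubated with test compound (0.1 and 1 μM) or 0.1% DMSO for 8 or 16 h, washed in cold PBS, RNA extracted; target mRNA by SYBR Green qRT-PCR, duplicate samples, ≥4 independent experiments; comparative ΔΔCt with GAPDH reference, vehicle set as 100%.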
In general terms: In qPCR the cycle at which signal appears reflects the starting amount.

Data set [3] has as its target Peroxisome proliferator-activated receptor alpha (Homo sapiens) (UniProt Q07869). The experiment in a line: Transactivation of human GAL4-fused PPARalpha ligand binding domain expressed in […] cells at 10 uM after 12 to 14 hrs by dual-glo luciferase reporter gene assay. Format: cell-based. The method in brief: (§2)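 HEK293T cells in DMEM/10% FCS, Opti-MEM before Lipofectamine LTX transfection with pFR-Luc reporter, pRL-SV40 and pFA-CMV GAL4–LBD plasmid. 5 h later compound in 0.1% DMSO, Opti-MEM, overnight (12−14 h). Dual luciferase; firefly/renilla ×1000 = RLU, fold over DMSO control; triplicates, ≥3 independent repeats.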
Background: In a reporter assay the amount or activity of a reporter protein is the signal.

Data set [4] addresses T2, Peroxisome proliferator-activated receptor gamma (Homo sapiens) (UniProt P37231).
T2 sequence (whole entry): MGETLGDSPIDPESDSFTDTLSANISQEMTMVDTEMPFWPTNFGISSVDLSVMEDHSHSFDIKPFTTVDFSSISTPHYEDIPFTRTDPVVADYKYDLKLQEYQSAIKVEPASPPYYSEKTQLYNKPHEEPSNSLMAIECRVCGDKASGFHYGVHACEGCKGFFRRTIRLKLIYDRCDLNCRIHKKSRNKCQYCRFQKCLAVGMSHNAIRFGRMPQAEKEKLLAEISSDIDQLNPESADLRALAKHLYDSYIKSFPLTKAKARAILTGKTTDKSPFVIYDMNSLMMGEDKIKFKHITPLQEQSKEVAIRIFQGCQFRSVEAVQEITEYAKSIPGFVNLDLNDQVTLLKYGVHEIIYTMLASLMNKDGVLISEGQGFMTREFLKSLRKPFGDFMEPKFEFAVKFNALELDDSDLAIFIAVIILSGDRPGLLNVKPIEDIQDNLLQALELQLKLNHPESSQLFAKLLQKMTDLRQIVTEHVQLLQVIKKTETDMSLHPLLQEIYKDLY
The experiment in a line: Transactivation of human GAL4-fused PPARgamma ligand binding domain expressed in HEL293T cells at 10 uM after 12 to 14 hrs by dual-glo luciferase reporter gene assay relative to pioglitazone. Format: cell-based.

For data set [5], the target named is Retinoic acid receptor RXR-alpha (Homo sapiens) (UniProt P19793). Kind of data set: Transactivation of human GAL4-fused RXRalpha ligand binding domain expressed in […] cells at 10 uM after 12 to 14 hrs by dual-glo luciferase reporter gene assay. It counts as cell-based. The procedure, abridged: as §2
Chain of Retinoic acid receptor RXR-alpha (Homo sapiens) (P19793 whole entry, the tested form may be a part): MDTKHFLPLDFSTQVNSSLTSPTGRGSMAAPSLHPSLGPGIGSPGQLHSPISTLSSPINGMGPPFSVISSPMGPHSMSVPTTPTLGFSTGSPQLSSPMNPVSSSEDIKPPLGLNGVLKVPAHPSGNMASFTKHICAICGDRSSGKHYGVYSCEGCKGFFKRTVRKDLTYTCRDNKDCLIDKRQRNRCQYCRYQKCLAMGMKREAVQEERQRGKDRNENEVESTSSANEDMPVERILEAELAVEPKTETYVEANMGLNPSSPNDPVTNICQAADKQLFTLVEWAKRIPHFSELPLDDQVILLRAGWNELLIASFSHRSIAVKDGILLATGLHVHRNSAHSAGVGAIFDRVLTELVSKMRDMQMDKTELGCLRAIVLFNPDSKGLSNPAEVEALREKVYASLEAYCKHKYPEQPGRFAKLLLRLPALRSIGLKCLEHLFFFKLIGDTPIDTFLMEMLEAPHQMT
For data set [6], the target named is Vitamin D3 receptor (Homo sapiens) (UniProt P11473). Kind of data set: Transactivation of human GAL4-fused VDR ligand binding domain expressed in […] cells at 10 uM after 12 to 14 hrs by dual-glo luciferase reporter gene assay. Format: cell-based. The method in brief:
as §2

Data set [7] addresses T1, Bile acid receptor (Homo sapiens). Kind of data set: Transactivation of FXR in human HepG2 cells assessed as SHP mRNA expression at 1 uM after 8 to 16 hrs by SYBR green based qRT-PCR analysis relative to DMSO control. Format: cell-based. The procedure, abridged: as §1
The target in data set [8] is T3, Bile acid receptor (Homo sapiens, UniProt Q96RI1).
T3 sequence (Q96RI1 whole entry): T1 sequence (whole entry)
The experiment in a line: Transactivation of FXR in human HepG2 cells assessed as CYP7A1 mRNA expression at 0.1 uM after 8 to 16 hrs by SYBR green based qRT-PCR analysis relative to DMSO control. Format: ADME, cell-based. The procedure, abridged:
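HepG2 cells incubated with compound (0.1 or 1 μM) or 0.1% DMSO for 8 or 16 h, washed with cold PBS, RNA extracted. Quantified by SYBR Green real-time PCR, duplicate samples, at least four independent experiments. ΔΔCt method with GAPDH as reference gene. Expressed as % of vehicle (set to 100%), mean ± SEM.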

The test system of data set [9] is MDM. The experiment in a line: Effect on IL-10 levels in LPS-stimulated primary human MDM at 0.01 uM after 16 hrs by cytometric bead array method. It counts as functional, cell-based. The method in brief:
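Blood monocytes isolated by dextran sedimentation and Nycoprep gradient, adherence-selected 1 h, differentiated with GM-CSF 10 ng/mL for 7 days plus IFNγ 10 ng/mL for last 48 h. Stimulated with LPS 100 ng/mL plus compound for 16 h; supernatant IL-10 and IL-12p70 measured by cytometric bead array flow cytometry.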

In data set [10] the target is T4, Bifunctional epoxide hydrolase 2 (Homo sapiens) (UniProt P34913).
T4 sequence (whole entry): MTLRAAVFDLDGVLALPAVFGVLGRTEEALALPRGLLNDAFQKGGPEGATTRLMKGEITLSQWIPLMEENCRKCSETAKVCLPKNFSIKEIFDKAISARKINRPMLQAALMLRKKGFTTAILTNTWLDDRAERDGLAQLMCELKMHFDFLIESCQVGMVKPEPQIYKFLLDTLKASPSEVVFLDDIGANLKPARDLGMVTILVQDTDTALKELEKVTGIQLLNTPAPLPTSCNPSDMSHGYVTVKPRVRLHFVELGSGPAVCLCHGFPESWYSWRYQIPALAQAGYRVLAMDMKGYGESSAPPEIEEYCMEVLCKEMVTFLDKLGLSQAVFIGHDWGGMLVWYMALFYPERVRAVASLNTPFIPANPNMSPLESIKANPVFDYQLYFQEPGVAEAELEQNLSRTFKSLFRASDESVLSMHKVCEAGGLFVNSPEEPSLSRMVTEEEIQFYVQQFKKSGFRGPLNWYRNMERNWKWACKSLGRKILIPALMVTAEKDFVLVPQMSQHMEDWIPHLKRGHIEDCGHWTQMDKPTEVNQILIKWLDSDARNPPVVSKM
The note with it: 0.01 uM.

Calls of active or inactive are those of the source. No cut-off for these calls is given here.

Chain of Vitamin D3 receptor (Homo sapiens) (P11473 whole entry, the tested form may be a part): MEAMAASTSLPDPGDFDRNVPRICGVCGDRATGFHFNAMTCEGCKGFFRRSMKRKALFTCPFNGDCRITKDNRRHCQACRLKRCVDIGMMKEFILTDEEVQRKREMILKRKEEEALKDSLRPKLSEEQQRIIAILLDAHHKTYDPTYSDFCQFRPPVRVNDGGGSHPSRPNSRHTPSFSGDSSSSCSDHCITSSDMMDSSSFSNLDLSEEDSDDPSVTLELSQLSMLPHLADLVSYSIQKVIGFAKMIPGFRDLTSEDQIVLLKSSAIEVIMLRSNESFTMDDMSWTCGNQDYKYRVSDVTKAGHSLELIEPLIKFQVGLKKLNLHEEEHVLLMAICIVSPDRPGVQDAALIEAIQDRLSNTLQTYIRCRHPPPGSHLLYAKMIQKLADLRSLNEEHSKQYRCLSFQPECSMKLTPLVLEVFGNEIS
Chain of Peroxisome proliferator-activated receptor alpha (Homo sapiens) (Q07869 whole entry, the tested form may be a part): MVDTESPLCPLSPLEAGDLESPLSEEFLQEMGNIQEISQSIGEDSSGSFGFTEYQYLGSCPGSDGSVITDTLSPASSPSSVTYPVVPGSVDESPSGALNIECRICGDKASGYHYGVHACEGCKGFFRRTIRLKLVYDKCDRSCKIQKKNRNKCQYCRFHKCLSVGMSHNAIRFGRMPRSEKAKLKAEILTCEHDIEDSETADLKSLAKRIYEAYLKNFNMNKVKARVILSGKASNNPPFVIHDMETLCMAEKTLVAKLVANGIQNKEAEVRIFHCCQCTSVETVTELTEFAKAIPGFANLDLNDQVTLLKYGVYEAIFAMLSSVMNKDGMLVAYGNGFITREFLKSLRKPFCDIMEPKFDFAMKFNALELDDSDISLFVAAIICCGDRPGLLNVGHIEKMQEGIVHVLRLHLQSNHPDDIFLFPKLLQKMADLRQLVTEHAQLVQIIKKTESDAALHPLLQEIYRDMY

Consider `CC(C)(C)c1ccc(C(=O)NCc2ccc(NS(C)(=O)=O)cc2Cl)cc1`, for which the Activity result was “Non-Toxic” in data set [1], 222% in [2], 317% in data set [7] and 50% in data set [8]. The result in data set [3], in [5], in data set [6] and in data set [9] was inactive. In data set [4], this compound yielded an Emax of 30%. Besides, the inhibition entry in data set [10] is “inactive”.

The record behind these values is ChEMBL document CHEMBL4017509, “A Dual Modulator of Farnesoid X Receptor and Soluble Epoxide Hydrolase To Counter Nonalcoholic Steatohepatitis” (J Med Chem, 2017).
